miR-122 sensor: miR-122 Renilla sensor signal increase in Huh7, primary screen, miR-122 inhibitor project, cell-based, single point, plate reader; Huh7 miR-122 Renilla luciferase sensor, 48 h; neutral wells = 0, positive control = 100; activation (reporter increase), % at 12.5 µM; 0.3% of 340,000 active; AID 602342, 2012;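 active = mean replicate activation score at least 90 and every replicate individually at or above 90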;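 note: higher luciferase means less miR-122 activity so hits act as miR-122 inhibitors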
PDI turbidity: inhibitors of human PDI, primary screen, biochemical, turbidity, single point, plate reader; PDI insulin aggregation turbidity, A650, 90 min; 0.052% of 350,000 active; inhibition, % at 10 µM; Protein disulfide-isomerase (Homo sapiens), P07237;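 active = mean inhibition across replicates of 30% or more, whatever share of single replicates reach that level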
Target sequence (P07237 whole entry, looked up): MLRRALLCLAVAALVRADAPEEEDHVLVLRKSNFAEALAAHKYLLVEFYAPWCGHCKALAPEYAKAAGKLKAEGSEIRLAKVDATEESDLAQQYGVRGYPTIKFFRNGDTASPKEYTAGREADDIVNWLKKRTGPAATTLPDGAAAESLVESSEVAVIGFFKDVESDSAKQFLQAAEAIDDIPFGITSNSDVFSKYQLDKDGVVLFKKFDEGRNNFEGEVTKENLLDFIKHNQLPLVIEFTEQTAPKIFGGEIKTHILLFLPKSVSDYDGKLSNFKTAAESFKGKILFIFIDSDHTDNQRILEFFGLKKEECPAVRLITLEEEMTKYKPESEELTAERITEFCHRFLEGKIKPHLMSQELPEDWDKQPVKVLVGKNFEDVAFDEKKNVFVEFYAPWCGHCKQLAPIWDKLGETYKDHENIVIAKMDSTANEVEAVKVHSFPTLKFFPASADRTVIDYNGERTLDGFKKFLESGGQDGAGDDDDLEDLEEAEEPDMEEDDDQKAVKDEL
PglD DTNB: C. jejuni PglD acetyltransferase inhibitors, primary screen, biochemical, DTNB colorimetric, single point; UDP-N-acetylbacillosamine N-acetyltransferase PglD (Campylobacter jejuni); inhibition, % at 12.5 µM; purified PglD enzyme, DTNB colorimetric CoA detection; 0.098% of 360,000 active; in the data active = inhibition above about 16%, passing the limit was not always enough
Cneo AK release: Cryptococcus neoformans cell lysis inducers, primary screen, AK release luminescence, single concentration; C. neoformans lysis, adenylate kinase release luminescence, 4 h; normalised: neutral wells 0, clomiphene wells 100; lysis activity, % at 15 µM; 0.2% of 360,000 active;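 active = mean lysis activity across replicates of at least 80%, whatever share of replicates individually reach that level; inactive = mean lysis activity below 80%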
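Test system: log-phase Cryptococcus neoformans yeast cells; Quantity: yeast cell density of 5 × 10^6 cells/mL; Buffer or medium: YPD; Doses: single compound concentration per well; Timing: 4 h at 37 °C static, read 1 h later; Measured by: AK luminescence; Read-out basis: lysis from increased AK signal; Control set: Clomiphene as positive control.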
ERp5 inh: inhibitors of ERp5-driven insulin aggregation, primary screen, biochemical, turbidity, absorbance 650 nm, single point; Protein disulfide-isomerase A6 (Homo sapiens), Q15084; inhibition, % at 9.99 µM; 0.05% of 350,000 active; 90 min;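 active = mean replicate inhibition above about 25%, with every replicate also reaching it, limit read from the data, passing the limit was not always enough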
PvdQ acylase: P. aeruginosa PvdQ acylase inhibitors, primary screen, biochemical, fluorescence, plate reader and imaging, single point | purified PvdQ acylase | inhibition, % at 10 µM | 0.063% of 340,000 active; in the data active = inhibition above about 30%, passing the limit was not always enough;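 note: 0% = vehicle neutral wells and 100% = reference inhibitor wells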
An asterisk follows results filed as active; . = not tested or not shown; [ ] = dose if it differs, or a comment. A selection: hits, their analogues and other compounds. The true share with any hit is near 0.58%.

SMILES | miR-122 sensor | PDI turbidity | PglD DTNB | Cneo AK release | ERp5 inh | PvdQ acylase
CN(C)C(=O)CSc1nnc([C@H](Cc2c[nH]c3ccccc23)NC(=O)OC(C)(C)C)o1 | 9 | 45* | -3 | 2 | . | 8
Cc1ccc(C2=NN3C(C(=O)c4ccccc4)Oc4ccccc4C3C2)cc1 (configuration not stated) | 114* | -7 | 0 | 0 | . | 5
O=C(NCC1CC1)[C@H]1[C@H](CO)[C@H]2Cn3c(ccc(C4=CCCC4)c3=O)[C@@H]1N2CCC(F)(F)F | . | . | 3 | -2 | -2 | .
C[C@H]1CN([C@@H](C)CO)C(=O)c2cc(N(C)C)ccc2O[C@H]1CN(C)S(=O)(=O)c1ccc(Cl)cc1 | 4[16.7 µM] | . | 10 | -5 | -4 | .
COc1ccccc1C(=O)Nc1ccc2c(c1)C(=O)N(C)[C@H]1CC[C@@H](CC(=O)NCc3ccc(Cl)c(Cl)c3)O[C@@H]1CO2 | 51[16.7 µM] | . | 0 | 0 | 5 | .
Cc1cccc(NS(=O)(=O)c2cc3c4c(c2)C(C)C(=O)N4CCC3)c1 (configuration not stated) | 110* | 1 | -2 | 0 | -3 | -17
COc1ccc(S(=O)(=O)N(C)C[C@H]2Oc3ccc(N(C)C)cc3C(=O)N([C@H](C)CO)C[C@@H]2C)cc1 | 112*[16.7 µM] | . | 1 | -2 | 2 | .
COCC(=O)N1[C@H](CO)[C@@H](c2ccccc2)[C@H]1CNC(=O)c1ccccn1 | -50[16.7 µM] | . | 0 | -4 | 6 | .
Cc1nc(-c2cccc(NS(C)(=O)=O)c2)cs1 | 0 | -7 | -3 | -2 | 4 | -8
O=C(NCCc1ccccc1)[C@H]1[C@H](CO)[C@H]2Cn3c(cccc3=O)[C@@H]1N2C(=O)C1CCCC1 | -5[16.7 µM] | . | 3 | -4 | -4 | .
C[C@H](CO)N1C[C@H](C)[C@H](CN(C)C(=O)CCC(F)(F)F)OCCCC[C@H](C)Oc2ccc(NC(=O)CCCN(C)C)cc2C1=O | 4[16.7 µM] | . | -2 | -1 | . | .
C[C@H](CO)N1C[C@H](C)[C@@H](CN(C)C(=O)Nc2ccc3c(c2)OCO3)OCCCC[C@H](C)Oc2ccc(N(C)C)cc2C1=O | -1[16.7 µM] | . | 12 | -4 | -3 | .
Cc1ccc(CCNC(=O)CCS(=O)(=O)c2ccc(Br)cc2)cc1 | . | -6 | . | . | 0 | 30*
CN1C(=O)c2cccc3c(S(=O)(=O)N(C)C)ccc1c23 | . | -2 | 0 | 118* | 4 | -17
COc1cccc(-c2cn(CC[C@@H]3CC[C@H](NC(C)=O)[C@@H](CO)O3)nn2)c1 | . | . | 1 | 94* | 1 | .
COc1ccc(NC(=O)N(C)C[C@H]2Oc3ccc(NC(=O)Nc4ccc5c(c4)OCO5)cc3C(=O)N([C@@H](C)CO)C[C@@H]2C)cc1 | 0[16.7 µM] | . | -5 | -1 | 1 | .
Cc1ccc(NC(=O)c2oc3ccccc3c2C)nc1 | 22 | -3 | 1 | -3 | 4 | -4
CNC[C@@H]1OCCCC[C@@H](C)Oc2ccc(NC(=O)c3ccccc3)cc2C(=O)N([C@H](C)CO)C[C@@H]1C | -3[16.7 µM] | . | -2 | -1 | 3 | .
S=C(NCc1ccc2c(c1)OCO2)Nc1ccc2nsnc2c1 | 24 | -4 | -1 | -2 | 0 | 41*
CN(C)CCn1c(=O)n(-c2ccc(F)cc2)c(=O)c2c3c(sc21)CCCCC3 | . | -1 | . | . | 2 | -4
CN(C)C(=O)c1c(NC(=O)c2ccco2)sc2c1CCCCC2 | -2 | 5 | -3 | 2 | . | -10
Cc1ccc2c(C)c(C(=O)N3CCN(Cc4ccccn4)CC3)oc2c1C | . | 18 | -1 | 82* | 2 | -11
CC(C)(C)c1ccc(C(=O)NC(=S)NCc2cccnc2)cc1 | 9 | 10 | 1 | . | . | -10
COc1ccc(S(=O)(=O)NCc2ccccc2)cc1 | 113* | 8 | -4 | 0 | . | -15
CCC(=O)N1[C@H](CO)[C@H](c2ccccc2)[C@H]1CN(CC)C(=O)c1cccc(F)c1 | 17[16.7 µM] | . | 24 | 96* | 1 | .
SMILES | miR-122 sensor | PDI turbidity | PglD DTNB | Cneo AK release | ERp5 inh | PvdQ acylase
COc1ccc(S(=O)(=O)Nc2ccc(C(F)(F)F)cc2)cc1OC | 128* | 10 | 4 | 0 | . | 1
CC=Cc1ccc2n(c1=O)C[C@H]1[C@H](CO)[C@@H](C(=O)N3CCOCC3)N(CC3CC3)[C@@H]21 (mixture of isomers) | . | . | 0 | 84* | 3 | .
COc1cc(OC)c2c(-c3cccc(-c4cccc(C)c4)c3)cc(=O)oc2c1 | 5 | 6 | -11 | 0 | 13 | 11
CCn1cc(/C=C(\NC(=O)c2ccccc2)C(=O)NCCCn2ccnc2)c2ccccc21 | 165* | -10 | 2 | 0 | -3 | .
Cc1noc(C)c1S(=O)(=O)Nc1ccc2c(c1)CC(=O)N([C@H](C)CO)C[C@@H](C)[C@@H](CN(C)Cc1ccc3c(c1)OCO3)O2 | -2[16.7 µM] | . | 3 | 2 | -6 | .
COc1ccc(CN(C)C[C@@H]2OCCCC[C@@H](C)Oc3ccc(NS(=O)(=O)c4c(C)noc4C)cc3C(=O)N([C@@H](C)CO)C[C@H]2C)cc1 | 6[16.7 µM] | . | 3 | 1 | . | .
Cc1cc(S(=O)(=O)Nc2ccc3cn[nH]c3c2)c(C)cc1Cl | 144* | -5 | -5 | 1 | 1 | -1
COn1c(-n2nc(C)cc2C)nc2ccccc2c1=O | 3 | -6 | -4 | 91* | . | -10
CCNC(=O)C[C@@H]1CC[C@@H](NS(=O)(=O)c2ccc(C)cc2)[C@H](CO)O1 | . | . | 1 | 0 | -3 | .
CO[C@H]1CN(C)C(=O)c2ccc(NC(C)=O)cc2OC[C@@H](C)N(C(=O)c2ccccc2F)C[C@@H]1C | -6[16.7 µM] | . | 5 | 2 | . | .
COC(=O)C[C@@H]1C[C@@H]2c3cc(NC(=O)Cc4ccncc4)ccc3O[C@@H]2[C@H](CO)O1 | -5[16.7 µM] | . | 4 | 0 | 36* | .
COc1ccc(S(=O)(=O)NC2CCCCC2)c(C)c1C | 111* | 2 | 11 | -2 | . | 8
Cn1c(COc2ccccc2)nnc1SCC(=O)Nc1nnc(C2CC2)s1 | 11 | -2 | 2 | -2 | 27* | -13
CC(C)NC(=O)Nc1ccc2c(c1)C(=O)N([C@@H](C)CO)C[C@H](C)[C@H](CN(C)C(=O)c1ccncc1)OCCCC[C@@H](C)O2 | -4[16.7 µM] | . | 1 | 1 | 2 | .

Assay outcomes deposited in PubChem by Broad Institute.
